Reference: ChEMBL document CHEMBL4715820, “Aglycone Ebselen and β-d-Xyloside Primed Glycosaminoglycans Co-contribute to Ebselen β-d-Xyloside-Induced Cytotoxicity” (J Med Chem, 2018)
Activity calls are given as the source filed them. The rule behind the calls is not given here.

What was measured:
[1] = system: HCT-116; experiment: Induction of apoptosis in human HCT-116 cells assessed as increase in early apoptosis level at 40 uM incubated for 24 hrs by annexin-V/propidium iodide staining based flow cytometry relative to control; assay type: functional, cell-based
Outline: (§1)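 HCT116 cells were seeded at 6 × 10^4 cells/well and treated 24 h later in medium containing 0.1% DMSO, with DMSO alone as the control. Floating and trypsinized adherent cells were pooled and washed in binding buffer. They were stained with Annexin V/PI for 15 min at room temperature and read by flow cytometry. Early apoptotic cells were FITC+/PI−; late apoptotic cells were FITC+/PI+.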

[2] = system: NCI-H1299; experiment: Cytotoxicity in human NCI-H1299 cells assessed as reduction in cell viability incubated for 48 hrs by resazurin dye based assay; assay type: functional; conditions: for IC50: NCI-H1299, 48 h
Outline: (§2)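 Cells seeded at 2000/well, 24 h later exposed to serial dilutions (0.1% DMSO vehicle) in complete medium for 48 h; resazurin (2 mg/mL stock) then added for 16 h; fluorescence at 544 nm excitation/595 nm emission, proportional to living cells. Triplicate wells, repeated twice; IC50 from concentration-response.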

[3] = system: HT-29; experiment: Cytotoxicity in human HT-29 cells assessed as reduction in cell viability incubated for 48 hrs by resazurin dye based assay; assay type: functional; conditions: for IC50: HT-29, 48 h; outline: as §2
[4] = system: A549; experiment: Cytotoxicity in human A549 cells assessed as reduction in cell viability incubated for 48 hrs by resazurin dye based assay; assay type: functional; conditions: for IC50: A549, 48 h; outline: as §2
[5] = system: HCT-116; experiment: Cytotoxicity in human HCT-116 cells assessed as reduction in cell viability incubated for 48 hrs by resazurin dye based assay; assay type: functional; conditions: for IC50: HCT-116, 48 h; outline: as §2
[6] = system: HCT-116; experiment: Induction of cell cycle arrest at S phase in human HCT-116 cells at 40 uM incubated for 24 hrs by propidium iodide /RNase staining based flow cytometry; assay type: functional
Outline: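 HCT116 cells (6 × 10^4/well) were seeded, then exposed 24 h later in complete medium, with 0.1% DMSO as the control. After 24 h, medium cells and trypsinized adherent cells were combined. Pellets were fixed in 70% ethanol at 4 °C overnight and stained with PI/RNase buffer for 15 min at room temperature. Phase distribution (G0/G1, S, G2/M) was measured by flow cytometry.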

[7] = system: HCT-116; experiment: Induction of apoptosis in human HCT-116 cells assessed as increase in late apoptosis level at 40 uM incubated for 24 hrs by annexin-V/propidium iodide staining based flow cytometry relative to control; assay type: functional, cell-based; outline: as §1
[8] = system: HCT-116; experiment: Induction of apoptosis in human HCT-116 cells assessed as late apoptosis level at 12.5 uM […] by annexin-V/propidium iodide staining based flow cytometry relative to control; assay type: functional
[9] = system: HCT-116; experiment: Induction of cell cycle arrest in human HCT-116 cells assessed as G2/M cell population level at 15 uM incubated for 24 hrs by propidium iodide /RNase staining based flow cytometry; assay type: functional
Outline: (§3)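 HCT116 cells (6 × 10^4/well, six-well plates) treated after 24 h for 24 h (12.5 or 15 μM for one conjugate, 20 μM for others; 0.1% DMSO vehicle); floating and trypsinized cells fixed in 70% ethanol at 4 °C overnight, stained with PI/RNase 15 min at room temperature, DNA content by flow cytometry; phase distribution versus control.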

[10] = system: CHO; experiment: Induction of GAG biosynthesis in CHO pgsA-745 cells assessed as increase in GalN level in culture media at 10 uM incubated for 48 hrs by immunostaining based confocal microscopic analysis relative to control; assay type: functional, cell-based; conditions: Cricetulus griseus
[11] = (§4) Induction of GAG biosynthesis in CHO pgsA-745 cells assessed as increase in GlcN level at 10 uM incubated for 48 hrs by immunostaining based confocal microscopic analysis relative to control; assay type: functional, Cricetulus griseus
[12] = Induction of GAG priming in CHO pgsA-745 cells assessed as increase in delta-UA-GalNAc4S level in from the cell culture media at 10 uM incubated for 24 hrs by LC-MS analysis relative to control; assay type: functional; conditions: Cricetulus griseus, time 48 hrs, in the assay text read “48 hrs” for “24 hrs”
Outline: (§5)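 Disaccharide LC-MS: CHO pgsA-745 cells treated at 10 μM in 0.1% DMSO, GAGs purified from cells or medium, digested with 1 mU chondroitinase ABC (5 mM NH4Ac pH 7.0, 37 °C, 24 h); treated samples PMP-labelled, DMSO controls D5-PMP-labelled, mixed at equal cellular protein (1 mg), co-injected on C18 capillary LC, negative-ion MS; paired ion intensities compared.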

[13] = system: HCT-116; experiment: Induction of apoptosis in human HCT-116 cells assessed as increase in late apoptosis level at 7.5 uM […] by annexin-V/propidium iodide staining based flow cytometry relative to control; assay type: functional, cell-based
[14] = Induction of GAG priming in CHO pgsA-745 cells assessed as change in UA-GalNAc relative intensity level at 10 uM incubated for 24 hrs by LC-MS analysis (reference value: 44.74); assay type: functional, Cricetulus griseus; outline: as §5
[15] = (§6) Induction of GAG biosynthesis in CHO pgsA-745 cells assessed as increase in GalN level at 10 uM incubated for 48 hrs by immunostaining based confocal microscopic analysis relative to control; assay type: functional, Cricetulus griseus
[16] = system: HCT-116; experiment: Induction of apoptosis in human HCT-116 cells assessed as early apoptosis level at 12.5 uM […] by annexin-V/propidium iodide staining based flow cytometry relative to control; assay type: functional
[17] = Induction of GAG priming in CHO pgsA-745 cells assessed as increase in non-sulfated delta-UA-GalNAc level in from the cell culture media at 10 uM incubated for 48 hrs by LC-MS analysis relative to control; conditions: Cricetulus griseus
[18] = Induction of GAG priming in CHO pgsA-745 cells assessed as change in UA-GalNAc6S relative intensity level at 10 uM incubated for 24 hrs by LC-MS analysis (reference value: 29.19); assay type: functional; conditions: Cricetulus griseus, time 48 hrs, in the assay text read “incubated for 48 hrs” for “incubated for 24 hrs”; outline: as §5
[19] = system: CHO; experiment: Induction of GAG priming in CHO pgsA-745 cells assessed as increase in FGF7/GAGs/FGFR2B ternary complex formation at 10 uM incubated for 24 hrs by confocal microscopy; assay type: functional, cell-based; conditions: Cricetulus griseus
Outline: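 Ternary complex assay: CHO pgsA-745 cells on coverslips treated 10 μM with 0.1% DMSO for 24 h at 37 °C, fixed in 4% formaldehyde 15 min, then incubated sequentially with FGFR2B-Fc, FGF7 and Protein A-Alexa Fluor 647; bound receptor imaged by confocal microscopy at 665 nm […].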

[20] = system: HCT-116; experiment: Induction of cell cycle arrest in human HCT-116 cells assessed as G2/M cell population level at 12.5 uM incubated for 24 hrs by propidium iodide /RNase staining based flow cytometry; assay type: functional; outline: as §3
[21] = system: CHO; experiment: Induction of GAG biosynthesis in CHO pgsA-745 cells assessed as increase in GlcN level in culture media at 10 uM incubated for 48 hrs by immunostaining based confocal microscopic analysis relative to control; assay type: functional, cell-based; conditions: Cricetulus griseus
[22] = Induction of GAG priming in CHO pgsA-745 cells assessed as increase in delta-UA-GalNAc6S level in from the cell culture media at 10 uM incubated for 24 hrs by LC-MS analysis relative to control; assay type: functional; conditions: Cricetulus griseus, time 48 hrs, in the assay text read “incubated for 48 hrs” for “incubated for 24 hrs”; outline: as §5
[23] = system: CHO; experiment: Induction of GAG priming in CHO pgsA-745 cells assessed as increase in specific CS staining […] at 10 uM incubated for 24 hrs by immunostaining based flow cytometry; assay type: functional, cell-based; conditions: Cricetulus griseus
Outline: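 CHO pgsA-745 cells treated 10 μM with 0.1% DMSO 24 h at 37 °C, trypsinized, fixed in 4% formaldehyde, digested with 1 mU chondroitinase ABC 20 min at 37 °C, stained overnight at 4 °C with mAb 2B6 then Alexa Fluor 488 anti-mouse secondary; fluorescence intensity read by flow cytometry.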

[24] = system: HCT-116; experiment: Induction of apoptosis in human HCT-116 cells assessed as increase in early apoptosis level at 7.5 uM […] by annexin-V/propidium iodide staining based flow cytometry relative to control; assay type: functional
[25] = system: HCT-116; experiment: Induction of cell cycle arrest in human HCT-116 cells assessed as increase in G2/M cell population level at 12.5 uM incubated for 24 hrs by propidium iodide /RNase staining based flow cytometry relative to control; assay type: functional; outline: as §3
[26] = Induction of GAG priming in CHO pgsA-745 cells assessed as change in UA-GalNAc4S relative intensity level at 10 uM incubated for 24 hrs by LC-MS analysis (reference value: 2.9); assay type: functional; conditions: Cricetulus griseus, time 48 hrs, in the assay text read “incubated for 48 hrs” for “incubated for 24 hrs”; outline: as §5
[27] = system: CHO; experiment: as §4; assay type: functional; conditions: Cricetulus griseus
[28] = system: CHO; experiment: as §6; assay type: functional; conditions: Cricetulus griseus
[29] = Induction of GAG priming in CHO pgsA-745 cells assessed as change in UA-GalNAc4S relative intensity level at 10 uM incubated for 24 hrs by LC-MS analysis (reference value: 1.01); assay type: functional; conditions: Cricetulus griseus, time 48 hrs, in the assay text read “incubated for 48 hrs” for “incubated for 24 hrs”; outline: as §5
[30] = Induction of GAG priming in CHO pgsA-745 cells assessed as change in UA-GalNAc6S relative intensity level at 10 uM incubated for 24 hrs by LC-MS analysis (reference value: 9.52); assay type: functional; conditions: Cricetulus griseus, time 48 hrs, in the assay text read “incubated for 48 hrs” for “incubated for 24 hrs”; outline: as §5
[31] = Induction of GAG priming in CHO pgsA-745 cells assessed as change in UA-GalNAc relative intensity level at 10 uM incubated for 24 hrs by LC-MS analysis (reference value: 8.99); assay type: functional, Cricetulus griseus; outline: as §5
[32] = Induction of GAG priming in CHO pgsA-745 cells assessed as increase in non-sulfated delta-UA-GalNAc level in from the cell culture media at 10 uM incubated for 24 hrs by LC-MS analysis relative to control; assay type: functional; conditions: Cricetulus griseus, time 48 hrs, in the assay text read “incubated for 48 hrs” for “incubated for 24 hrs”; outline: as §5
[33] = system: HCT-116; experiment: Induction of cell cycle arrest in human HCT-116 cells assessed as increase in G2/M cell population level at 20 uM incubated for 24 hrs by propidium iodide /RNase staining based flow cytometry relative to control; assay type: functional; outline: as §3
[34] = system: HCT-116; experiment: Induction of apoptosis in human HCT-116 cells assessed as increase in late apoptosis level at 40 uM incubated for 48 hrs by annexin-V/propidium iodide staining based flow cytometry relative to control

Compound | Activity [1] | IC50 [2] [µM] | IC50 [3] [µM] | IC50 [4] [µM] | IC50 [5] [µM] | Activity [10] | fold change (FC) [12] | Activity [19] | Activity [21] | fold change (FC) [22] | Activity [33] | Activity [34] | further results
O=c1c2ccccc2[se]n1-c1ccccc1 [EBSELEN] | Active | 27.7 | 50.4 | 16.8 | 50 |  |  |  |  |  |  |  | Activity [6]: Active; Activity [7]: Active
CC(=O)O[C@@H]1[C@@H](OC(C)=O)[C@H](OC(C)=O)CO[C@H]1n1[se]c2ccccc2c1=O |  | 7 | 7.3 | 7 | 6.4 | inactive | 34.5 | Active | inactive | 3.4 |  |  | Activity [8]: 13.18%; Activity [9]: 51.9%; fold change (FC) [11]: 12.2; Activity [13]: Active; fold change (FC) [14]: 100; fold change (FC) [15]: 27.6; Activity [16]: 10.97%; fold change (FC) [17]: 2.24; fold change (FC) [18]: 100; Activity [2]: Dose-dependent effect; Activity [3]: Dose-dependent effect; Activity [4]: Dose-dependent effect; Activity [20]: 45.2%; Activity [23]: Active; Activity [5]: Dose-dependent effect; fold change (FC) [24]: 27.7; fold change (FC) [25]: 1.3; fold change (FC) [26]: 100
O[C@@H]1[C@@H](O)[C@H](Oc2ccccc2)OC[C@H]1O |  |  |  |  |  | Active | <=99 | inactive | Active | 10.5 |  |  | Activity [27]: Active; Activity [28]: Active; fold change (FC) [29]: 100; fold change (FC) [30]: 100; fold change (FC) [31]: 100; fold change (FC) [32]: 11
CC(=O)OC[C@H]1O[C@@H](n2[se]c3ccccc3c2=O)[C@H](OC(C)=O)[C@@H](OC(C)=O)[C@H]1OC(C)=O | Active | 21.6 | 19.3 | 25.2 | 17.8 |  |  |  |  |  | Active | Active | 
CC(=O)OC[C@H]1O[C@@H](O[C@H]2[C@H](OC(C)=O)[C@@H](OC(C)=O)[C@H](n3[se]c4ccccc4c3=O)O[C@@H]2COC(C)=O)[C@H](OC(C)=O)[C@@H](OC(C)=O)[C@H]1OC(C)=O | Active | 34 | 32.3 | 36.5 | 24.2 |  |  |  |  |  | Active | Active | 
CC(=O)OC[C@H]1O[C@@H](n2[se]c3ccccc3c2=O)[C@H](OC(C)=O)[C@@H](OC(C)=O)[C@@H]1OC(C)=O | Active | 19 | 11.9 | 20.4 | 18 |  |  |  |  |  | Active | Active | 
